# Assay outcomes as filed in PubChem.
# A selection: hits, their analogues and other compounds. The true share with any hit is near 2.1%.
# F508del corr = correctors of CFTR F508del function in bronchial epithelial cells; CFBE cells, YFP halide quenching; stimulated with forskolin plus potentiator P3; % fluorescence drop versus neutral controls; activity (quench increase), % at 7.58 µM; 350,000 compounds, 0.36% hits; AID 720511;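 active = mean added fluorescence quench of at least 8% versus neutral control, with both replicates also reaching 8%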;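 also: cells transiently co-express mutant CFTR-F508del with the halide-sensitive YFP; corrector assay measuring rescue of mutant channel to the surface after 24 h compound exposure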
# SMARCA2 activ = SMARCA2 function activation, primary screen; MG213 cells, MMTV-luciferase reporter, dexamethasone, overnight; activation, % at 9.1 µM; 370,000 compounds, 1% hits; in the data active = activation above about 7.8%;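 also: 0% = vehicle wells and 100% = reference activator wells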
# MC4R antagonist = antagonists of human melanocortin 4 receptor (MC4R); P32245; MC4R-expressing cells, MTII-stimulated cAMP, LANCE TR-FRET; inhibition, % at 6.5 µM; 360,000 compounds, 0.48% hits;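 active = inhibition above its plate's cutoff, the mean of tested wells on that plate plus 3 SD, cut at about 29% in these data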;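 also: 0% = Melanotan II alone and 100% = Melanotan II plus saturating MCL0020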
# Target sequence (P32245 whole entry, looked up): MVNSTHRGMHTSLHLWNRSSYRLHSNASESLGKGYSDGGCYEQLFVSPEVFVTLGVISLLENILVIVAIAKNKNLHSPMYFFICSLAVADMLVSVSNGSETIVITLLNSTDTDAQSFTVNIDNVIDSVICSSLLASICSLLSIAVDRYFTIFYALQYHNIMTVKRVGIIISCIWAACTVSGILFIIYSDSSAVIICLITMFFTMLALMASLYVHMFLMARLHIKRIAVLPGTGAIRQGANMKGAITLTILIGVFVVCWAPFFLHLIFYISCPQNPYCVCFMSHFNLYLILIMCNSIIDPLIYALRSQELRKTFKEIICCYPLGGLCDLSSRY
#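 Assay system: human MC4R-expressing U2OS cells; reagent: Melanotan II stimulation of cells; dosing: 6.5 µM single dose; timing: compound 30 min, challenge 1 h, detection 1 h; signal: TR-FRET cAMP assay; replicates: one well per compound, no replicates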
# MC4R ag barr = human MC4R agonism via beta-arrestin; 360,000 compounds, 0.98% hits; activation, % at 8.9 µM; U2OS MC4R beta-arrestin complementation, luminescence; percent of melanotan II response, DMSO zero;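 active = activation above a per-plate cutoff, the mean activation of sample wells on that plate plus 3 SD, cut at about 8% in these data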
# SMARCA2 conf = SMARCA2 activation, confirmation screen; shares compounds with SMARCA2 activ; MG213 cells, MMTV-luciferase with dexamethasone, luminescence, overnight; MG213 cells expressing E1A, Rb sequestered; DMSO wells 0%, reference activator 100%; activation, % at 9.1 µM; 3,500 compounds, 30% hits;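 active = activation above its plate's cutoff, the mean activation of tested wells plus 3 SD, cut at about 7.9% in these data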
# GAL4-VP16 Luc = counter-screen for SMARCA2 activators: GAL4-VP16 luciferase reporter activation; HEK293 GAL4-VP16 pG5luc reporter, luciferase luminescence; scaled: DMSO wells 0%, SAHA wells 100%; activation, % at 9.1 µM; AID 686939; 3,500 compounds, 41% hits; shares compounds with SMARCA2 activ;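 active = activation above the solvent-only control well mean plus 3 SD, averaged across control plates, cut at about 5.2% in these data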
# * marks the source's active call; other numbers are inactive results; nt = no result shown.
SMILES,F508del corr,SMARCA2 activ,MC4R antagonist,MC4R ag barr,SMARCA2 conf,GAL4-VP16 Luc
CC(C)CC#Cc1cnc2c(c1)C(=O)N([C@@H](C)CO)C[C@H](C)[C@H](CN(C)C(=O)c1cnccn1)O2,1,nt,nt,nt,nt,nt
CC1(c2ccc3ccccc3c2)NC(=O)N(CC(=O)NCc2cccs2)C1=O (configuration not stated),1,9.6*,10,-2,0,1
C[C@@H]1CCCCO[C@@H](CN(C)C(=O)Cc2ccccc2)[C@H](C)CN([C@@H](C)CO)C(=O)c2cc(NS(C)(=O)=O)ccc2O1,1,nt,nt,nt,nt,nt
COC(=O)c1sccc1NC(=S)Nc1cccc(F)c1,1,-4,12,0,nt,nt
Cc1ccc(Nc2nnc(-c3ccccc3N)o2)cc1C,1,12*,-2,-1,4,8.5*
CN(C)CC(=O)N1[C@@H]2c3cccc(=O)n3C[C@@H]2[C@@H](CO)[C@@H]1C(=O)NCc1ccccc1F,3,nt,nt,nt,nt,nt
CS(=O)(=O)c1ccc(C(=O)OCc2nnc(-c3ccccc3)o2)cc1[N+](=O)[O-],0,12*,-11,-1,-13,9.0*
O=C(O)COc1ccccc1-c1nc(-c2ccccc2)c(-c2ccccc2)[nH]1,1,-2,25,1,nt,nt
O=C(N=Nc1c(O)[nH]c2ccccc12)c1ccco1,1,8.2*,-27,-3,23*,9.8*
O=C(N/N=C/c1ccc2c(c1)OCO2)c1cccc2ccccc12,-2,2,2,-3,nt,nt
COc1ccc2oc(C(=O)OCC(=O)N3CCCCC3C)c(C)c2c1 (configuration not stated),-2,8.4*,1,-3,7,2
COc1ccc2c3c([nH]c2c1)[C@@H](CO)N(Cc1cccc(F)c1)CC31CCN(C(C)=O)CC1,2,nt,nt,nt,nt,nt
O=C(CCl)NCCCCCCCCCNC(=O)CCl,nt,8.8*,11,-2,7,-1
O=C(C[C@H]1CC[C@H]2[C@@H](COC[C@@H](O)CN2C(=O)c2ccncc2)O1)NC1Cc2ccccc2C1,-1,nt,nt,nt,nt,nt
Cc1ccccc1OCc1nc2ccccc2[nH]1,-2,8.9*,24,0,2,14*
C[C@@H]1CCCCO[C@@H](CN(C)Cc2ccc(Cl)c(Cl)c2)[C@H](C)CN([C@@H](C)CO)C(=O)c2cc(NC(=O)Nc3cccc4ccccc34)ccc2O1,-2,nt,nt,nt,nt,nt
COCCNC(=O)C[C@H]1C[C@@H]2c3cc(NC(=O)Nc4ccccc4F)ccc3O[C@@H]2[C@H](CO)O1,-1,nt,nt,nt,nt,nt
N#C/C(=C\c1cccnc1)c1nc2c(s1)CCCC2,nt,8.5*,-12,-1,7,16*
CC1CCC2(CC1)NC(=O)N(CC(=O)Nc1ccc3c(c1)OCCO3)C2=O (configuration not stated),3,12*,10,-3,10*,3
CC1(N2CCCCC2)C(=O)c2ccccc2C1=O,1,1,24,1,nt,nt
Cc1ccc(/C(N)=N/OC(=O)c2cccs2)cc1,nt,-1,0,3,nt,nt
COc1ccc2c3c(n(C)c2c1)[C@@H](CO)N(Cc1nccs1)CC31CN(C(=O)CN(C)C)C1,0,nt,nt,nt,nt,nt
Cc1cc(C)cc(-n2c(C)cc(/C=C3\C(=N)N4N=C(CC(C)C)SC4=NC3=O)c2C)c1,nt,3,4,0,nt,nt
COc1cccc(C(=O)C(CCC#N)c2ccccc2)c1 (configuration not stated),-4,-6,0,0,nt,nt
Cc1cccc(N2CCN(C(=O)c3cc(S(=O)(=O)N(C)C)ccc3N3CCCC3)CC2)c1C,1,-3,15,1,nt,nt
SMILES,F508del corr,SMARCA2 activ,MC4R antagonist,MC4R ag barr,SMARCA2 conf,GAL4-VP16 Luc
O=C(C[C@H]1C[C@@H]2c3cc(NC(=O)NC4CCCCC4)ccc3O[C@@H]2[C@H](CO)O1)NCc1ccccc1,-1,nt,nt,nt,nt,nt
COc1ccc(S(=O)(=O)N2CCN(C(=O)Cc3cccs3)CC2)cc1,-1,9.5*,7,-2,0,1
O=C(Cc1ccc(-c2ccccc2)cc1)Nc1ccccn1,-1,9.9*,-4,-1,16*,2
O=C(NCCCNCCCNC(=O)c1ccccn1)c1ccccn1,nt,12*,14,-2,-3,1
CC(=O)c1cnc2cc(-c3ccc(C)cc3)nn2c1C,nt,10*,0,2,3,9.9*
O=C(C[C@@H]1CC[C@H](NC(=O)c2ccc(F)cc2)[C@@H](CO)O1)NCCc1ccncc1,4,nt,nt,nt,nt,nt
C[C@@H]1CCCCO[C@@H](CN(C)C(=O)c2ccccc2)[C@@H](C)CN([C@@H](C)CO)C(=O)c2cc(NC(=O)CCC(F)(F)F)ccc2O1,0,nt,nt,nt,nt,nt
CCCCNc1c(-c2ccc(-c3cccc(Cl)c3)cc2)nc2ccccn12,4,4,23,0,nt,nt
CS(=O)(=O)c1ccc(C(=O)OCC(=O)N2CCOCC2)cc1[N+](=O)[O-],-2,8.2*,14,-2,18*,1
COc1cccc(-c2cnc3c(NC(C)=O)cc(-c4cccc(C(=O)NCCN(C)C)c4)cn23)c1,1,11*,-5,1,22*,0
C[C@@H]1CCCCO[C@H](CN(C)C(=O)Nc2ccc(C(F)(F)F)cc2)[C@@H](C)CN([C@@H](C)CO)C(=O)c2cc(NS(=O)(=O)c3cn(C)cn3)ccc2O1,-3,nt,nt,nt,nt,nt
COc1ccc(S(=O)(=O)N(C)C[C@H]2Oc3ccc(NC(=O)NC4CCCCC4)cc3CC(=O)N([C@H](C)CO)C[C@@H]2C)cc1,1,nt,nt,nt,nt,nt
Cc1[nH]c2ccccc2c1/C=N/NC(=O)c1ccc(N)cc1,-2,9.3*,2,-2,3,0
Cc1ccc(NC(=O)C2CC(=O)N(C(C)C)C2)cc1Cl (configuration not stated),-3,8.3*,12,-1,1,0
O=C(Nc1ccc(-c2nc3cccnc3s2)cc1)c1ccco1,1,8.2*,1,0,4,10*
O=C(O)CN1C(=O)/C(=C\c2ccccc2OCc2ccc(Cl)cc2)SC1=S,-3,3,-2,-1,nt,nt
c1ccc(N=Nc2ccc3cccccc2-3)cc1,-3,9.6*,21,2,14*,13*
CC(C)(C)Cc1c(-c2ccco2)nc2ccc(Cl)cn12,-6,13*,nt,nt,1,1
COc1ccc(C(=O)Nc2nc3ccccc3[nH]2)cc1OC,3,11*,7,-2,6,10*
COc1ccc2c3c(n(C)c2c1)[C@H](CO)N(C(=O)CC1CC1)CC31CCN(C(=O)NC(C)C)CC1,-1,nt,nt,nt,nt,nt
C[C@@H]1CCCCO[C@H](CN(C)C(=O)Nc2ccc(F)cc2)[C@@H](C)CN([C@@H](C)CO)C(=O)c2cc(NC(=O)c3ccncc3)ccc2O1,1,nt,nt,nt,nt,nt
O=[N+]([O-])c1cc(Cl)ccc1NCCNS(=O)(=O)c1ccccc1,nt,16*,-3,-3,-1,1
CCOc1ccc(/C=N/N(C)c2ccccc2)cc1OC,nt,8.5*,2,0,8.1*,12*
